Calls of active or inactive are those of the source.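 The calls were made as follows, unless noted: active = visually confirmed hit in the image check and inhibition above 20%; inconclusive = visually confirmed hit but inhibition not above 20%; inactive = no visual hit in the image check.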
What was measured:
[1] = inhibitors of TNFa-induced NFkB p65 translocation, primary screen, imaging, HUVEC, MLSMR starter and 10KST1 sets (AID 438;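 active = inhibition above 20% together with a positive visual image hit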;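 also: compound added about 3h40 before a 20 min TNFalpha stimulation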;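 as to inhibition: signal is the nuclear over cytoplasmic p65 intensity ratio per well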); settings: HUVEC TNFa-induced p65 nuclear translocation; cell count: measured here: nuclei count (cytotoxicity indicator), at 2.08 µM; inhibition: at 2 µM, stronger effect = higher value, 0% TNFa-plus-vehicle, 100% no-TNFa wells
[2] = inhibitors of mutant huntingtin aggregation, primary screen, imaging, exon1htt(103Q)mCFP cells, high-content imaging (AID 483;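 active = visual image review flags a hit and inhibition of aggregation exceeds 20%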;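 also: compound exposure lasted 3 days before fixation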;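 as to nuclei count: percent of the per-plate median nuclei count of sample wells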); settings: exon1htt(103Q)mCFP cell line, aggregate imaging, at 2 µM; inhibition of aggregation: stronger effect = higher value; nuclei count: measured here: cell count, toxicity
[3] = inhibitors of E-selectin induction by TNFa, primary screen, imaging, HUVEC, immunofluorescence, MLSMR starter and 10KST1 sets (AID 487); settings: HUVEC TNFalpha-induced E-selectin immunofluorescence imaging, at 2 µM; inhibition: stronger effect = higher value; nuclei count: measured here: cell number, toxicity;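 as to inhibition: signal is fraction of cell area covered by stained E-selectin grains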;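 as to nuclei count: 100% = median nuclei count of all wells on the same plate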
[4] = target: Voltage-gated potassium channel subunit beta-2 (Rattus norvegicus) (UniProt P62483); assay: KvBeta enzyme negative modulators, primary screen, biochemical, NADPH fluorescence (AID 622;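 active = fluorescence slope higher than the sample average by over 3 SD, cut at about -0.22 in these data, passing the limit was not always enough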;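 also: slope of raw intensity against log time taken from 70 to 1610 s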); settings: recombinant KvBeta, 4-cyanobenzaldehyde reduction, at 10 µM, stronger effect = higher value
Sequence of Voltage-gated potassium channel subunit beta-2 (Rattus norvegicus) (P62483 whole entry, looked up): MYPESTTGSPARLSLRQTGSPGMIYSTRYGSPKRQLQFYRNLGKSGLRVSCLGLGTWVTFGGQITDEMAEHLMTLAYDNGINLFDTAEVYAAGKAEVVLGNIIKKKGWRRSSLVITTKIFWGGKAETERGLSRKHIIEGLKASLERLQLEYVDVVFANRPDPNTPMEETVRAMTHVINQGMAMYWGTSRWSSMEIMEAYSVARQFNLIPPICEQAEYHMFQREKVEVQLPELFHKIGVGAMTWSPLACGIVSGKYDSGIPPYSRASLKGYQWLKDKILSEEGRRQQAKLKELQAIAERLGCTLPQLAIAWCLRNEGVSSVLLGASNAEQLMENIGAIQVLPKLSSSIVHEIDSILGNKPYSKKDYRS

[5] = target: Voltage-gated potassium channel subunit beta-2 (Rattus norvegicus) (UniProt P62483); assay: KvBeta positive modulators, primary screen, biochemical, NADPH fluorescence (AID 623;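 active = NADPH fluorescence slope more negative than the mean of all samples by about 3 SD, 99.7% confidence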;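 also: fluorescence intensity change per second fitted from 20 to 320 s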); settings: Recombinant KvBeta, NADPH fluorescence decrease slope, 10 min; at 10 µM; stronger effect = lower value
[6] = target: Alpha-2C adrenergic receptor (Homo sapiens) (UniProt P18825); assay: modulators of alpha2C/GIRK thallium flux, primary screen, cell-based, HEK293 alpha2C/GIRK1/2 (AID 624;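 active = fluorescence slope after compound addition differing from the mean of all screened samples at 99.7% confidence, in either direction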;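 also: slope of fluorescence ratio to pre-addition baseline per second over 15 to 24 s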); settings: thallium flux BTC fluorescence, at 10 µM, actives lie on both sides
Sequence of Alpha-2C adrenergic receptor (Homo sapiens) (P18825 whole entry, looked up): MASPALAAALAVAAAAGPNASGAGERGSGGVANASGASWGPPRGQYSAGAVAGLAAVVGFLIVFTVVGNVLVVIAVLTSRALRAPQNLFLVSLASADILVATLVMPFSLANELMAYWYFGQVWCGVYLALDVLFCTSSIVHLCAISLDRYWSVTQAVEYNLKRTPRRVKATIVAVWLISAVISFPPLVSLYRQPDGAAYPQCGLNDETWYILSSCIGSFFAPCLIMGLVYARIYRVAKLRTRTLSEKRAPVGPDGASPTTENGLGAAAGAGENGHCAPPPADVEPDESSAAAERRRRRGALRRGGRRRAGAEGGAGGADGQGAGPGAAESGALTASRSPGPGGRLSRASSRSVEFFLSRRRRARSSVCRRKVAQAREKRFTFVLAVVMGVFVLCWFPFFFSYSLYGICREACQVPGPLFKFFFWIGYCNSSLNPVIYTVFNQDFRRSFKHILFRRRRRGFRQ

[7] = inhibitors of larval lipid processing in zebrafish, primary screen, whole organism, PED6 fluorescence, gall bladder and intestine (AID 686;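 active = a full or partial loss of lipid-probe fluorescence in the fish gall bladder, intestine or both, judged by eye; inactive = no fluorescence loss, or compound toxic to the fish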;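 also: larvae 5 to 7 days old with five fish per well; signal comes from phospholipase A2 cleavage of quenched PED6 carried via bile; overnight exposure to compound and PED6 before scoring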); settings: Zebrafish larvae PED6 lipid processing, fluorescence scoring; screened at 20 µM (by protocol)
Outline: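 System: live zebrafish larvae aged 5-7 days, whole organism; measure: graded gall bladder and intestinal fluorescence inhibition per well; incubation: overnight exposure; reagent: ingested quenched lipid PED6 at 100 nM; signal: By-eye fluorescence microscopy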

[8] = inhibitors of Sendai virus-induced IRF3 signaling, primary screen, TLR/RLR signaling modifier project, cell-based, Sendai virus stimulus, luciferase, 10K MLSCN set (AID 602276;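 active = inhibition at or above 50% at 10 µM; inactive = inhibition below 50%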;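 also: firefly luciferase from ISG56 promoter only with Renilla not read in this screen; 0% = Sendai virus plus DMSO and 100% = medium plus DMSO without virus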); settings: HEK293 RL24 IRF3 luciferase reporter, at 10 µM, stronger effect = higher value
[9] = inhibitors of poly I:C-induced TLR3 signaling, primary screen, cell-based, poly I:C stimulus, luciferase, 10K MLSCN set (AID 602277;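 active = inhibition of the reporter signal at or above 50%; inactive = inhibition below 50%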); settings: HEK293-TLR3 RL24 IRF3 luciferase reporter, at 10 µM, stronger effect = higher value

| Structure (SMILES) | cell count [1] | inhibition [1] | inhibition of aggregation [2] | nuclei count [2] | inhibition [3] | nuclei count [3] | fluorescence slope [4] | NADPH fluorescence slope [5] | slope [6] | outcome [7] | inhibition [8] | inhibition [9] |
| --- | --- | --- | --- | --- | --- | --- | --- | --- | --- | --- | --- | --- |
| COc1ccc(-c2nsc(SCC(=O)Nc3cc(C)on3)n2)cc1 | 245 | -7% (inactive) | 14.4% (inactive) | 84.3% | 50.5% (inactive) | 64.4% | -0.396 (inactive) | -2.2e-07 (inactive) | 0.0058 (inactive) | inactive | 21.4% (inactive) | 17.9% (inactive) |
| CCOC(=O)N1CCC(NC(=O)Cn2cc3c(n2)CCC(C)C3)CC1 (stereo not given) | 420 | -11.9% (inactive) | 0.7% (inactive) | 108% | -5.4% (inactive) | 101% | -0.479 (inactive) | 1.7e-05 (inactive) | 0.0047 (inactive) | inactive | -10.4% (inactive) | -9.33% (inactive) |
| O=C(c1ccc2snnc2c1)N1CCOCC1 | 370 | 6.3% (inactive) | -11.2% (inactive) | 107% | -50.1% (inactive) | 117% | -0.371 (inactive) | -4.9e-05 (inactive) | 0.00486 (inactive) | inactive | 10.1% (inactive) | 13.9% (inactive) |
| O=C(COc1ccc(S(=O)(=O)NC2CCCCC2)cc1)NCc1ccccn1 | 400 | -5.1% (inactive) | -2.7% (inactive) | 101% | -8.3% (inactive) | 107% | -0.401 (inactive) | -1.8e-06 (inactive) | 0.00588 (inactive) | inactive | -5.78% (inactive) | 1.29% (inactive) |
| CCOC(=O)N1CCN(C(=O)CN(C2CCCCC2)S(=O)(=O)c2ccc(F)cc2)CC1 | 645 | -10.7% (inactive) | 18.3% (inactive) | 81.3% | -51.6% (inactive) | 108% | -0.355 (inactive) | -7.3e-05 (inactive) | 0.00492 (inactive) | inactive | 21.5% (inactive) | 81.8% (active) |
| Cc1ccc(C)c(CSc2nnc(CCN)o2)c1 | 431 | -14.5% (inactive) | 2.5% (inactive) | 65.3% | -41.1% (inactive) | 103% | -0.462 (inactive) | -9.3e-06 (inactive) | 0.00535 (inactive) | inactive | 6.22% (inactive) | 10.2% (inactive) |
| COc1cc2c(cc1OC)C(/C(C#N)=N\O)=NC(C)(C)C2 | 635 | -39.6% (inactive) | 2.8% (inactive) | 107% | 33% (inactive) | 96.2% | -0.432 (inactive) | -2e-05 (inactive) | 0.0058 (inactive) | inactive | 13.5% (inactive) | 13.6% (inactive) |
| COc1ccc(C)cc1-n1nnnc1SC/C(O)=C(\C#N)c1nc2ccccc2[nH]1 | 614 | 5.1% (inactive) | -491% (inactive) | 42.2% | -42.5% (inactive) | 104% | -0.431 (inactive) | -3.4e-05 (inactive) | 0.00627 (inactive) | active; weak signal in gallbladder only | 15.6% (inactive) | 27% (inactive) |
| N#CCC(=O)Nc1ncn(Cc2ccccc2Cl)n1 | 273 | -2.5% (inactive) | -6% (inactive) | 87.3% | -51.5% (inactive) | 105% | -0.456 (inactive) | 1.5e-06 (inactive) | 0.00405 (inactive) | inactive | -5.79% (inactive) | 4.42% (inactive) |
| Cc1ccc2c(c1C)NC(C(=O)O)C1CC=CC21 (stereo not given) | 371 | 1.6% (inactive) | -10.5% (inactive) | 77.6% | -11.4% (inactive) | 114% | -0.373 (inactive) | -2.5e-05 (inactive) | 0.00434 (inactive) | inactive | 13.7% (inactive) | 18.5% (inactive) |
| FC(F)Oc1cccc2cccnc12 | 538 | -5.8% (inactive) | -5.4% (inactive) | 103% | 67.2% (active) | 82.3% | -0.345 (inactive) | -1.3e-05 (inactive) | 0.00451 (inactive) | inactive | 10.2% (inactive) | 9.81% (inactive) |
| COCCCN1C(=O)C(=O)/C(=C(/O)c2ccc(OC)cc2)C1c1ccc(O)c(OC)c1 (stereo not given) | 499 | -14.9% (inactive) | -10% (inactive) | 101% | 25.3% (inactive) | 98.6% | -0.39 (inactive) | -2.6e-05 (inactive) | 0.00521 (inactive) | inactive | 4.25% (inactive) | -6.14% (inactive) |
| COc1ccc(-n2nc3cc(C)c(N)c(Br)c3n2)cc1 | 336 | -6.8% (inactive) | 3.9% (inactive) | 59.9% | -17.3% (inactive) | 83.5% | -0.411 (inactive) | -4.9e-05 (inactive) | 0.00393 (inactive) | inactive | -10.7% (inactive) | -36.5% (inactive) |
| O=C(NCCCN1CCN(c2cccc(Cl)c2)CC1)c1ccc(N2CCCC2=O)cc1 | 763 | -10% (inactive) | 11.5% (inactive) | 97.9% | 46.9% (inactive) | 105% | -0.479 (inactive) | -5.9e-05 (inactive) | 0.00509 (inactive) | inactive | 10.3% (inactive) | 0.162% (inactive) |
| CN1CCN(c2ccc(Cl)cc2NC(=O)c2cccc(S(=O)(=O)N(C)C)c2)CC1 | 378 | 0.5% (inactive) | -6.9% (inactive) | 133% | 14.4% (inactive) | 88.8% | -0.373 (inactive) | -2e-05 (inactive) | 0.00491 (inactive) | inactive | 6.8% (inactive) | 12.4% (inactive) |
| CCCn1nnc(NCc2ccc(OCc3cccs3)c(OC)c2)n1 | 226 | -5.8% (inactive) | 7.5% (inactive) | 90% | -51.4% (inactive) | 99% | -0.467 (inactive) | -3.7e-05 (inactive) | 0.00561 (inactive) | inactive | 8.88% (inactive) | 6.19% (inactive) |
| COc1ccccc1C(=O)NCC(=O)Nc1ccccc1 | 258 | -2.3% (inactive) | 14.2% (inactive) | 94.4% | 59% (inactive) | 27.8% | -0.451 (inactive) | -4.6e-05 (inactive) | 0.00528 (inactive) | inactive | 6.26% (inactive) | 8.93% (inactive) |
| O=C(Nc1ccon1)c1cccc(S(=O)(=O)N2CCCC2)c1 | 307 | -2.7% (inactive) | 21% (inactive) | 86.7% | -11.9% (inactive) | 102% | -0.374 (inactive) | -1.7e-05 (inactive) | 0.00556 (inactive) | inactive | 13.5% (inactive) | 13.6% (inactive) |
| Cc1cccc(NC(=O)CC2CCC2)c1 | 362 | -4.1% (inactive) | 3% (inactive) | 97.1% | 40.7% (inactive) | 71.8% | -0.435 (inactive) | -2.3e-05 (inactive) | 0.00515 (inactive) | inactive | 3.07% (inactive) | -0.215% (inactive) |
| O=C(c1cccc2c1C(=O)N(Cc1cccnc1)C2)N1CCN(c2ccccc2)CC1 | 941 | 9.3% (inactive) | -5.7% (inactive) | 103% | -104% (inactive) | 135% | -0.365 (inactive) | -6e-05 (inactive) | 0.00499 (inactive) | inactive | 13.7% (inactive) | 9.9% (inactive) |

Reference: PubChem BioAssay
